According to PubChem BioAssay:
Calls of active or inactive are those of the source.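 Rule for the calls, unless noted: active = Her2 level under about 52% in both replicate screens, with viability over 70% of control (limit read from the data); inconclusive = Her2 under the limit in one screen only, or viability under 70%; inactive = Her2 level above the set limit.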

Key:
[1] = reducers of endogenous Her2 protein level, primary screen, SKBR3 breast tumor cells, AlphaScreen, ATP viability (AID 461); settings: 18-24 h, measured here: SKBR3 viability, ATP luminescence, at 10 µM;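 for Her2 level: lower value means less Her2 protein in the cells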;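 for viability: percent of carrier control wells set as 100% viability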
[2] = target: Receptor tyrosine-protein kinase erbB-2 (Homo sapiens) (UniProt P04626); assay: as above; settings: 18-24 h, at 10 µM, stronger effect = lower value
[3] = SK-BR-3 cell growth inhibitors, pilot screen, 24 h, human (AID 572;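 active = viability at or below 10% of carrier control in both of two separate runs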;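 note: compound exposure lasted between 18 and 24 h rather than exactly 24 h; 100% = carrier-treated control wells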); settings: SK-BR-3 viability, CellTiter-Glo luminescence, at 10 µM, stronger effect = lower value
[4] = HUVEC growth inhibition – cell-based, human, primary screen (AID 575;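 active = viability at or below 30% in both replicate assays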;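 note: 100% = median of untreated cell wells with 0.1% DMSO on each plate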); settings: HUVEC proliferation, CellTiter-Glo luminescence, 72 h; at 10 µM; stronger effect = lower value
Method in brief: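 System – primary HUVEC, no more than 12 passages · Medium – Low-serum (2% FBS) EBM, supplemented · Times – 72 h exposure, 37 °C, 5% CO2, 30 min RT equilibration · Measured by – luminescent ATP assay · Read-out – % viability relative to median vehicle-well signal on each plate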

[5] = growth inhibitors of H69AR lung tumor, primary screen, human, duplicate replicates (AID 580;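 active = viability at or under a set limit in both replicates, limit being median viability minus 3 SD, cut at about 48% in these data, passing the limit was not always enough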;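 note: 100% = mean luminescence of untreated wells and 0% = no signal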); settings: H69AR lung tumor cells viability, ATP luminescence, 72 h; at 10 µM; stronger effect = lower value
[6] = reversal of MRP1-mediated doxorubicin resistance, pilot screen, H69AR cells, doxorubicin co-treatment (AID 601;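 active = viability loss from added drug above about 55%, and viability with drug at most 40%, in both replicates, limit read from the data, passing the limit was not always enough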); settings: CellTiter-Glo, 72 h, at 10 µM; for differential viability (reversal): stronger effect = higher value
[7] = 384-well plate pilot, post-Golgi transport modulator project, inhibition of yeast transport mutant growth (AID 636; in the data active = inhibition above about 31%); settings: absorbance 615 nm, about 18 h, stronger effect = higher value
[8] = growth suppression of yeast trafficking mutant, preliminary HTS, modulators of trafficking downstream of Golgi apparatus project, 1536-format plate, OD 615 nm (AID 637; in the data active = inhibition above about 30%); settings: yeast transport mutant growth, absorbance 615 nm, 18 h; stronger effect = higher value
[9] = H69AR cells + 2 uM doxorubicin, measured here: viability with 2 uM doxorubicin, stronger effect = lower value
[10] = H69AR cells, compound alone cytotoxicity

Sequence of Receptor tyrosine-protein kinase erbB-2 (Homo sapiens) (P04626 whole entry, looked up): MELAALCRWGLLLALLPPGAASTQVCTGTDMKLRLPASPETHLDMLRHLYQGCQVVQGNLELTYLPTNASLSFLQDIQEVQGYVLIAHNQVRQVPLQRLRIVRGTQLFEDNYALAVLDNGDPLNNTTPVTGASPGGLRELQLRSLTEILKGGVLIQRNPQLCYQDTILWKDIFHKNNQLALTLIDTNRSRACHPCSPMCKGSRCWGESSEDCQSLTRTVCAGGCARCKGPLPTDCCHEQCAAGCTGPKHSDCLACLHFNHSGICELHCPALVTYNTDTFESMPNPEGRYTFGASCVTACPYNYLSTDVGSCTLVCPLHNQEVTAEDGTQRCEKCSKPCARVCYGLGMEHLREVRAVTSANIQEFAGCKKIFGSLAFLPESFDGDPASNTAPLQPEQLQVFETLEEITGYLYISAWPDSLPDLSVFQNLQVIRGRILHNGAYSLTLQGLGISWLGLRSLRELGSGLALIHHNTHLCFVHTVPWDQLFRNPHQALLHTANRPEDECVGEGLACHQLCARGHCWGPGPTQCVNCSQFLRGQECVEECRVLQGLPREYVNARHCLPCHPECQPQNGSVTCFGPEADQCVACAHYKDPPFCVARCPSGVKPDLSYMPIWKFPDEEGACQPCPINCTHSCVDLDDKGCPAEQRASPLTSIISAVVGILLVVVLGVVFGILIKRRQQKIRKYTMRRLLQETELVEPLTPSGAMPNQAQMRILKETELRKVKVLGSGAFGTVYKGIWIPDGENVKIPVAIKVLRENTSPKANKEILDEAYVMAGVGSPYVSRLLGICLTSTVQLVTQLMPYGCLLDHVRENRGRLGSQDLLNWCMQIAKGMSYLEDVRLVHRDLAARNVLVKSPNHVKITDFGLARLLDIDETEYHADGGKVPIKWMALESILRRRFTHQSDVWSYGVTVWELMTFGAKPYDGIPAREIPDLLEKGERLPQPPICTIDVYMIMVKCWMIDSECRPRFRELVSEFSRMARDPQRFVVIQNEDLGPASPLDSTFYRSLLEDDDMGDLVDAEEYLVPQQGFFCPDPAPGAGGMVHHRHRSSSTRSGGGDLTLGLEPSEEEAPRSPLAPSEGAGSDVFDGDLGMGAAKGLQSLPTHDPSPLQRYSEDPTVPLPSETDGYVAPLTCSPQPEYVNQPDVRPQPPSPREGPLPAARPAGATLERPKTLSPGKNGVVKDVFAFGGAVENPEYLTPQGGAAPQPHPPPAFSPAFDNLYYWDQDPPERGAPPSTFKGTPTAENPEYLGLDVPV

| SMILES | viability [1] | Her2 level [2] | viability [3] | viability [4] | viability [5] | differential viability (reversal) ([6]; H69AR cells + 2 uM doxorubicin) | viability [6, 9] | viability [6, 10] | inhibition [7] | inhibition [8] |
| --- | --- | --- | --- | --- | --- | --- | --- | --- | --- | --- |
| CN1C(=O)NC(NC(=O)C2CCCCC2)(C(F)(F)F)C1=O (stereo not given) | 93% | 85% (inactive) | 93% (inactive) | 98.7% (inactive) | 106% (inactive) | 6.06% (inactive) | 99.8% | 106% | -0.92% (inactive) | -0.65% (inactive) |
| O=C(CSc1nc2ccccc2s1)N1CCOCC1 | 119% | 106% (inactive) | 119% (inactive) | 83.6% (inactive) | 90.4% (inactive) | -6.72% (inactive) | 97.1% | 90.4% | -2.27% (inactive) | -9.03% (inactive) |
| O=S(=O)(c1cccc2nsnc12)N1CCN(c2ncccn2)CC1 | 87% | 96% (inactive) | 87% (inactive) | 105% (inactive) | 86.9% (inactive) | -7.98% (inactive) | 94.9% | 86.9% | -7.16% (inactive) | 3.61% (inactive) |
| Cc1cc(C)c(NC(=O)C2CSCCS2)c(C)c1 (stereo not given) | 90% | 79.5% (inactive) | 90% (inactive) | 99.7% (inactive) | 100% (inactive) | 14.1% (inactive) | 85.9% | 100% | -3.82% (inactive) | -7.17% (inactive) |
| Clc1ccc(-n2ncc3c(NCCCn4ccnc4)ncnc32)cc1 | 87% | 76.5% (inactive) | 87% (inactive) | 91.2% (inactive) | 93.5% (inactive) | 11.3% (inactive) | 82.2% | 93.5% | -5.6% (inactive) | 3.39% (inactive) |
| COc1cc(S(=O)(=O)n2nnc3ccccc32)c(OC)cc1Cl | 96% | 81.5% (inactive) | 96% (inactive) | 77% (inactive) | 84.9% (inactive) | -3.02% (inactive) | 87.9% | 84.9% | -2.8% (inactive) | 41.8% (active) |
| CC(=O)Nc1ccc(S(=O)(=O)N2CCC(c3nc4ccccc4[nH]3)CC2)cc1 | 93% | 81.5% (inactive) | 93% (inactive) | 78.9% (inactive) | 93.6% (inactive) | 9.73% (inactive) | 83.9% | 93.6% | -3.78% (inactive) | 0% (inactive) |
| N#CCc1c(C#N)c(N)nc(N2CCN(S(=O)(=O)c3ccccc3)CC2)c1C#N | 74% | 75.5% (inactive) | 74% (inactive) | 59% (inactive) | 77.6% (inactive) | -13.6% (inactive) | 91.2% | 77.6% | -4.46% (inactive) | 0.16% (inactive) |
| CN1CCc2nc(SCC(=O)Nc3ccc(F)cc3)c(C#N)cc2C1 | 90.5% | 91.5% (inactive) | 90.5% (inactive) | 94.2% (inactive) | 97% (inactive) | -4.23% (inactive) | 101% | 97% | -5.33% (inactive) | 4.1% (inactive) |
| CCCn1c(N)c(C(=O)CSc2nnc(Cc3ccccc3)o2)c(=O)n(C)c1=O | 104% | 90.5% (inactive) | 104% (inactive) | 75.2% (inactive) | 84.6% (inactive) | -13.6% (inactive) | 98.2% | 84.6% | 0.65% (inactive) | 3.93% (inactive) |
| O=C1CCN(C(=O)c2ccccc2)C2CCCCC12 (stereo not given) | 98% | 124% (inactive) | 98% (inactive) | 105% (inactive) | 90.3% (inactive) | -0.825% (inactive) | 91.1% | 90.3% | -4.55% (inactive) | -11% (inactive) |
| CCN(CC)C(=O)CN(c1cc(Cl)ccc1OC)S(C)(=O)=O | 95.5% | 89.5% (inactive) | 95.5% (inactive) | 95.2% (inactive) | 102% (inactive) | 9.04% (inactive) | 93.3% | 102% | -1.18% (inactive) | -3.71% (inactive) |
| O=C(COc1ccccc1)Nc1ccc(-c2nnc(-c3ccco3)o2)cc1 | 128% | 108% (inactive) | 128% (inactive) | 102% (inactive) | 95.5% (inactive) | 8.73% (inactive) | 86.8% | 95.5% | -6.97% (inactive) | -1.15% (inactive) |
| O=C(CCC(=O)N(c1cccc(F)c1)C(C(=O)NC1CCCC1)c1ccncc1)Nc1cccnc1 (stereo not given) | 100% | 95.5% (inactive) | 100% (inactive) | 97.1% (inactive) | 91.7% (inactive) | -4.02% (inactive) | 95.8% | 91.7% | -0.8% (inactive) | 2.74% (inactive) |
| CC(NC(=O)c1ccc(F)cc1)C(c1cccs1)N1CCN(C)CC1 (stereo not given) | 90.5% | 86.5% (inactive) | 90.5% (inactive) | 98% (inactive) | 91.9% (inactive) | 0.16% (inactive) | 91.7% | 91.9% | -6% (inactive) | 3.44% (inactive) |
| O=C(O)c1cc2nc(-c3ccc(F)cc3)cc(C(F)(F)F)n2n1 | 94% | 118% (inactive) | 94% (inactive) | 82% (inactive) | 93.2% (inactive) | 4% (inactive) | 89.2% | 93.2% | -2.24% (inactive) | -1% (inactive) |

| SMILES | viability [1] | Her2 level [2] | viability [3] | viability [4] | viability [5] | differential viability (reversal) ([6]; H69AR cells + 2 uM doxorubicin) | viability [6, 9] | viability [6, 10] | inhibition [7] | inhibition [8] |
| --- | --- | --- | --- | --- | --- | --- | --- | --- | --- | --- |
| O=C(Nc1ccc(Br)cc1F)c1sccc1-n1cccc1 | 87.5% | 72.5% (inactive) | 87.5% (inactive) | 93.5% (inactive) | 83.1% (inactive) | 1.42% (inactive) | 81.7% | 83.1% | -5.66% (inactive) | -8.67% (inactive) |
| CC(=O)c1nnn(-c2nc(N3CCCC3)nc(N(c3ccccc3)c3ccccc3)n2)c1C | 87% | 76% (inactive) | 87% (inactive) | 97.8% (inactive) | 82.7% (inactive) | 5.7% (inactive) | 77% | 82.7% | -2.89% (inactive) | -3.45% (inactive) |
| CCc1ccc(NS(=O)(=O)c2cccs2)cc1 | 97.5% | 102% (inactive) | 97.5% (inactive) | 101% (inactive) | 96% (inactive) | 2% (inactive) | 94% | 96% | -2.24% (inactive) | 1.48% (inactive) |
| CCCN1C(=O)SC(CC(=O)Nc2ccc(Br)cc2)C1=O (stereo not given) | 105% | 112% (inactive) | 105% (inactive) | 77.7% (inactive) | 95.8% (inactive) | 4.58% (inactive) | 91.2% | 95.8% | -2.24% (inactive) | -8.41% (inactive) |
| O=C(c1ccc(Cl)cc1)N(Cc1cccs1)C1CCS(=O)(=O)C1 (stereo not given) | 100% | 138% (inactive) | 100% (inactive) | 117% (inactive) | 89.2% (inactive) | -8.41% (inactive) | 97.6% | 89.2% | -3.29% (inactive) | 7.7% (inactive) |
| CCOC(=O)CNC(=O)CSc1ncnc2c1cnn2-c1ccccc1 | 87.5% | 94% (inactive) | 87.5% (inactive) | 97.4% (inactive) | 102% (inactive) | 6.58% (inactive) | 95.1% | 102% | -4% (inactive) | -2.26% (inactive) |
| CCOc1ccc(C(=O)CN2CCN(S(=O)(=O)c3ccc(OC)cc3)CC2)cc1 | 99.5% | 88% (inactive) | 99.5% (inactive) | 91.2% (inactive) | 86.7% (inactive) | -8.05% (inactive) | 94.7% | 86.7% | -3.68% (inactive) | -8.33% (inactive) |
| O=C(OCC(=O)N1CCc2ccccc21)C1=COCCO1 | 89.5% | 90% (inactive) | 89.5% (inactive) | 88.4% (inactive) | 86.1% (inactive) | 18.2% (inactive) | 67.9% | 86.1% | -4.94% (inactive) | -0.32% (inactive) |
| Cn1cc(C(=O)c2ccc(F)cc2)cc1-c1nc2ccccc2n1C | 91% | 65% (inactive) | 91% (inactive) | 76% (inactive) | 102% (inactive) | 10% (inactive) | 92% | 102% | -0.4% (inactive) | 1.64% (inactive) |
| CCOC(=O)C1=C(NC#N)OC(C)=C(C)C1c1ccc(O)cc1 (stereo not given) | 92.5% | 79% (inactive) | 92.5% (inactive) | 95.1% (inactive) | 90.3% (inactive) | 3.92% (inactive) | 86.4% | 90.3% | 0.27% (inactive) | 0.65% (inactive) |
| Cc1cc(C)nc(N2CCC(C(=O)NCc3cccc(C(F)(F)F)c3)CC2)n1 | 104% | 100% (inactive) | 104% (inactive) | 76.6% (inactive) | 91.1% (inactive) | 4.94% (inactive) | 86.2% | 91.1% | -6.08% (inactive) | -2.33% (inactive) |
| CCN1CCN(C(=O)c2ccc3c(=O)n(C4CCCC4)c(=S)[nH]c3c2)CC1 | 85.5% | 108% (inactive) | 85.5% (inactive) | 82.9% (inactive) | 84.7% (inactive) | 9.82% (inactive) | 74.8% | 84.7% | 7.37% (inactive) | 19.5% (inactive) |
| CN(C1CCS(=O)(=O)C1)S(=O)C12CC3CC(CC(C3)C1)C2 (stereo not given) | 83% | 95.5% (inactive) | 83% (inactive) | 92.8% (inactive) | 99.9% (inactive) | 3.66% (inactive) | 96.3% | 99.9% | -5.75% (inactive) | -5.08% (inactive) |
| O=C(NCc1ccco1)c1cc2n(n1)C(C(F)(F)F)CC(c1ccc(F)cc1)N2 (stereo not given) | 120% | 106% (inactive) | 120% (inactive) | 67.1% (inactive) | 86.8% (inactive) | 3.92% (inactive) | 82.9% | 86.8% | -4.8% (inactive) | -4.68% (inactive) |
| Nc1c(C2=NCCO2)nnn1Cc1ccccc1 | 118% | 95.5% (inactive) | 118% (inactive) | 94% (inactive) | 87.3% (inactive) | 0.315% (inactive) | 87% | 87.3% | -3.42% (inactive) | 3.28% (inactive) |
